Assay results: ChEMBL document CHEMBL1138928, “Toward orthopoxvirus countermeasures: a novel heteromorphic nucleoside of unusual structure” (J Med Chem, 2006)

How the values were obtained:
[1] = tested on: Vaccinia virus; experiment: Antiviral activity against vaccinia virus in HFF cells by plaque reduction assay; format: functional, organism-based; details: Orthopoxvirus vaccinia
[2] = tested on: Cowpox virus; experiment: Antiviral activity against TK+ cowpox virus delta crmA in HFF cells; format: functional, organism-based
[3] = tested on: Cowpox virus; experiment: Antiviral activity against cowpox virus in HFF cells by plaque reduction assay; format: functional, organism-based
[4] = tested on: Cowpox virus; experiment: Antiviral activity against TK- cowpox virus TK:GFP lacZ in HFF cells; format: functional, organism-based
[5] = tested on: HFF; experiment: Cytotoxicity against HFF cells by neutral red uptake assay; format: functional; details: Homo sapiens
In short: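 Uninfected HFF cells are incubated with various drug concentrations for 7 days at 37 °C. Viability is read by Neutral Red uptake. CC50 is the concentration that reduces uptake by 50%.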

Row | Compound | EC50 [1] | EC50 [2] | EC50 [3] | EC50 [4] | CC50 [5]
1 | Nc1ccn(C[C@@H](CO)OCP(=O)(O)O)c(=O)n1 [CIDOFOVIR] | 24 µM | 3.3 µM | 40 µM | 5.2 µM | > 317 µM
2 | N#CC1=C(N)OC2=C(C(=O)CCC2)C1c1cn([C@H]2C[C@@H](O)[C@@H](CO)O2)c(=O)[nH]c1=O (stereo not given in full) | 4.6 µM | 0.8 µM | 2 µM | 28 µM | > 300 µM
3 | O=c1[nH]c(=O)n([C@H]2C[C@H](O)[C@@H](CO)O2)cc1I [IDOXURIDINE] | 6 µM | 0.4 µM | 2 µM | 27 µM | > 260 µM
